According to ChEMBL document CHEMBL1142242, “Indanylacetic acid derivatives carrying 4-thiazolyl-phenoxy tail groups, a new class of potent PPAR alpha/gamma/delta pan agonists: synthesis, structure-activity relationship, and in vivo efficacy” (J Med Chem, 2007):
Values after ≈ are worked out from the molar mass of the structure shown. Blank lines part the entries; values can stand above or below the compound they belong to. Active and inactive are the calls of the source. No cut-off for these calls is given here.

Columns and labels:
[1] = Aqueous solubility of the compound; format: physicochemical
[2] = target: T1, Peroxisome proliferator-activated receptor gamma (Mus musculus, UniProt P37238); assay: Agonist activity at PPAR gamma in mouse 3T3L1 cells assessed as increase in insulin receptor by IRBA; format: functional, cell-based, 3T3-L1
T1 sequence (P37238 whole entry): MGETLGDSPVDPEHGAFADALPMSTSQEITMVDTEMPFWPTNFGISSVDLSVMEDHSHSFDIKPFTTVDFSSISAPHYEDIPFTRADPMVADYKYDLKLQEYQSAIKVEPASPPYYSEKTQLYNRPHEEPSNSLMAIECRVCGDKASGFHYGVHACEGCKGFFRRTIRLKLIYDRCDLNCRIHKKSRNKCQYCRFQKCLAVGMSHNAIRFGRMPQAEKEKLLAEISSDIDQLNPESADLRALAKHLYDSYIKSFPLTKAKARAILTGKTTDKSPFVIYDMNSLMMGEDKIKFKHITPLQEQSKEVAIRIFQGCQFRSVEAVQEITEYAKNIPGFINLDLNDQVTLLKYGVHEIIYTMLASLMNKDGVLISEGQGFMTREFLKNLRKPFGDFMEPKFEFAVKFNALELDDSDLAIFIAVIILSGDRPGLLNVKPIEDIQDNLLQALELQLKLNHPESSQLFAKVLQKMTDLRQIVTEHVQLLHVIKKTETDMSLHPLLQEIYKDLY

[3] = target: T2, Peroxisome proliferator-activated receptor delta (Homo sapiens, UniProt Q03181); assay: Agonist activity at human PPAR delta by FRET assay; format: functional
T2 sequence (Q03181 whole entry): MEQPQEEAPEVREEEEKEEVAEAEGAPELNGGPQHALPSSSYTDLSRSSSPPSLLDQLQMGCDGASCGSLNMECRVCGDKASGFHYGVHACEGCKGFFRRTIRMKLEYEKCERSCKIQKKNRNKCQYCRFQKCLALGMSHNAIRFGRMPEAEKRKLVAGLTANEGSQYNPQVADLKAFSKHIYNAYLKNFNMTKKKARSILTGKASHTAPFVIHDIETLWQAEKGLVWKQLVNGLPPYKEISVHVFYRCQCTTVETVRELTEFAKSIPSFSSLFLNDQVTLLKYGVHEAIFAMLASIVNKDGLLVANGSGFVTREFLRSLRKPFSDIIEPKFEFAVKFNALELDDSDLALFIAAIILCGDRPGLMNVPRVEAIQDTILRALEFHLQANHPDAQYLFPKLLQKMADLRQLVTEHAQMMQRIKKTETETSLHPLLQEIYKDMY

[4] = target: T3, Peroxisome proliferator-activated receptor alpha (Homo sapiens, UniProt Q07869); assay: Agonist activity at human PPAR alpha by FRET assay; format: functional
T3 sequence (Q07869 whole entry): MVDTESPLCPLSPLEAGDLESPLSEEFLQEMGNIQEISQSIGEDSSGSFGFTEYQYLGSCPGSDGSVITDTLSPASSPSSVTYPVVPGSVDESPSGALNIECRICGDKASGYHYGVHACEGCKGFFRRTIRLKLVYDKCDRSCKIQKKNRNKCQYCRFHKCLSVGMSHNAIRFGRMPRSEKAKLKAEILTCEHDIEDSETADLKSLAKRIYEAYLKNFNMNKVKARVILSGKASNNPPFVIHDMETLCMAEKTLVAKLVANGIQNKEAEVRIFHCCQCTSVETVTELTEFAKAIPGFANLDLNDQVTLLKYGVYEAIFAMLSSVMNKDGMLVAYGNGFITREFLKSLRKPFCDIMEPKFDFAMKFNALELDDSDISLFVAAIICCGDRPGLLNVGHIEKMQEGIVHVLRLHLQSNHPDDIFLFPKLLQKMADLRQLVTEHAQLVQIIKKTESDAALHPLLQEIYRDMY
In short: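 Human PPARα ligand binding domain (GST-tagged) association with biotin-labeled co-activator CBP; Eu-labeled anti-GST antibody and streptavidin-APC; incubated 2 h at rt in buffer with or without compound; fluorescence read at 615 or 655 nm emission, 340 nm excitation.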

Rattus norvegicus [5] = assay: Reduction of FFA level in ZDF rat at 1 mg/kg, po after 21 days; format: functional, organism-based; set-up: dose 1 mg/kg
In short: (§1)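 Male ZDF rats, on chow 4-8 weeks to confirm hyperglycemia, grouped by equal baseline blood glucose; oral dosing once daily for 21 days in 0.5% methylcellulose in water; bled ~24 h after last dose; plasma FFA measured.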

Mus musculus [6] = assay: Increase of plasma HDLc level in female human apoA1 transgenic mouse at 10 mg/kg; format: functional, organism-based; set-up: dose 10 mg/kg
In short: (§2)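 hApoA1 transgenic mice, 6 weeks old at purchase, grouped by equal baseline plasma triglyceride; oral dosing once daily for 7 days in 0.5% methylcellulose in water; bled ~24 h after last dose; plasma triglyceride and HDLc by autoanalyzer; mean ± SEM, 6-8 mice.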

Estrogen receptor = Estrogen receptor (Mus musculus, UniProt O08537+P19785); assay: Displacement of [3H]O-estradiol from ER in Swiss mouse uteri; format: protein assay
Mus musculus [7] = assay: Increase of plasma HDLc level in male human apoA1 transgenic mouse at 10 mg/kg; format: functional, organism-based; set-up: dose 10 mg/kg; in short: as §2
Mus musculus [8] = assay: Reduction of blood glucose level in orally dosed db/db mouse at 3 mg/kg after 8 days; format: functional, organism-based; set-up: dose 3 mg/kg
In short: (§3)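 Female db/db mice, on chow 3-4 weeks to confirm hyperglycemia, grouped by equal baseline blood glucose; oral dosing once daily in 0.5% methylcellulose in water; blood glucose by analyzer ~24 h after last dose; percent change vs vehicle = ((Tf/Ti)/(Vf/Vi) − 1) × 100.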

Syrian golden hamster [9] = assay: Increase of HDL/LDL ratio in fat fed hyperlipidemic Golden Syrian hamster at 10 mg/kg, po after 14 days; format: functional, organism-based; set-up: dose 10 mg/kg; conditions: Mesocricetus auratus
In short: (§4)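 Male Syrian Golden hamsters (≤7 weeks, 120-150 g) on high fat diet plus 10% fructose drinking water; bled day 10, then dosed orally once daily by weight for 14 days; necropsy day 24; EDTA plasma lipoproteins resolved by FPLC; mean ± SEM, 10 hamsters.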

Mus musculus [10] = assay: Reduction of blood glucose level in orally dosed db/db mouse at 1 mg/kg after 8 days; format: functional, organism-based; set-up: dose 1 mg/kg; in short: as §3
Syrian golden hamster [11] = assay: Reduction of LDL level in fat fed hyperlipidemic Golden Syrian hamster at 10 mg/kg, po after 14 days; format: functional, organism-based; set-up: dose 10 mg/kg; conditions: Mesocricetus auratus; in short: as §4
Mus musculus [12] = assay: Reduction of blood glucose level in orally dosed db/db mouse at 10 mg/kg after 8 days; format: functional, organism-based; set-up: dose 10 mg/kg; in short: as §3
[13] = target: T4, Peroxisome proliferator-activated receptor alpha (Homo sapiens) (UniProt Q07869); assay: (§5) Agonist activity at human PPAR alpha expressed in CV1 cells by GAL4 transactivation assay; format: functional, cell-based; conditions: CV-1
T4 sequence (whole entry): T3 sequence (Q07869 whole entry)
In short: (§6)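 CV-1 cells plated, grown overnight at 37 °C in 5% CO₂, then transfected with GAL4-fused human PPARα ligand binding domain, pFR-LUC and pRL-SV40 reporter DNAs by lipofection. After a further overnight incubation, cells were exposed to compound or vehicle overnight. Activity was read as dual-luciferase reporter signal.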

[14] = tested on: PPAR alpha (Mesocricetus auratus); assay: Agonist activity at Syrian Golden hamster PPAR alpha
Mus musculus [15] = assay: Reduction of plasma triglyceride level in male human apoA1 transgenic mouse at 10 mg/kg; format: functional, organism-based; set-up: dose 10 mg/kg; in short: as §2
[16] = target: T5, Peroxisome proliferator-activated receptor alpha (Mus musculus) (UniProt P23204); assay: (§7) Agonist activity at mouse PPAR alpha; format: functional
T5 sequence (whole entry): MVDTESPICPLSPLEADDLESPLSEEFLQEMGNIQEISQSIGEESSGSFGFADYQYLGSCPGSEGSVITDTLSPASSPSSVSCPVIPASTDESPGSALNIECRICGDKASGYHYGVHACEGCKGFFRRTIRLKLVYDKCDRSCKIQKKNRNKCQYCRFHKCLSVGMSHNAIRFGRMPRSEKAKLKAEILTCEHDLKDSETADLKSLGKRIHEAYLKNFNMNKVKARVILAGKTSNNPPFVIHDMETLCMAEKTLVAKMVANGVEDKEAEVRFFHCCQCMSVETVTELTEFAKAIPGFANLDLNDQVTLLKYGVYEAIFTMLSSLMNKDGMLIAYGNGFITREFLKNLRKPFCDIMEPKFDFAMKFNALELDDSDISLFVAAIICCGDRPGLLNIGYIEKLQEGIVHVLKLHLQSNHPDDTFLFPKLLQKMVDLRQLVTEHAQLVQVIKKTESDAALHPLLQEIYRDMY

Rattus norvegicus [17] = assay: Reduction of FFA level in ZDF rat at 3 mg/kg, po after 21 days; format: functional, organism-based; set-up: dose 3 mg/kg; in short: as §1
Syrian golden hamster [18] = assay: Reduction of VLDL level in fat fed hyperlipidemic Golden Syrian hamster at 10 mg/kg, po after 14 days; format: functional, organism-based; set-up: dose 10 mg/kg; conditions: Mesocricetus auratus; in short: as §4
Cytochrome P450 2D6 = Cytochrome P450 2D6 (Homo sapiens, UniProt P10635); assay: Inhibition of CYP2D6; format: ADME
Cytochrome P450 2D6, sequence (P10635 whole entry, canonical isoform): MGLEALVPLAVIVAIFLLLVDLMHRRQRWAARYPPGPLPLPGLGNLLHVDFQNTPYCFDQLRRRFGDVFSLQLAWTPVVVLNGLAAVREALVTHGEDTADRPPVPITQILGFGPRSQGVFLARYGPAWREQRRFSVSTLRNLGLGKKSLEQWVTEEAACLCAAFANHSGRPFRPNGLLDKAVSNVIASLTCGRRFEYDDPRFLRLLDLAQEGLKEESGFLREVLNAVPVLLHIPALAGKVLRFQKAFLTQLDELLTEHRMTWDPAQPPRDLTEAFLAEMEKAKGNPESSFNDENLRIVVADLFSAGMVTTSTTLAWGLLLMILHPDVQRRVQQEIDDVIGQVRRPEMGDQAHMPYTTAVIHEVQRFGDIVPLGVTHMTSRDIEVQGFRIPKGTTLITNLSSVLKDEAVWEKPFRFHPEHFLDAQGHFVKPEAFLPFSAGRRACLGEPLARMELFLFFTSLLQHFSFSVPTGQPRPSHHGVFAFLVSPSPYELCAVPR
In short: (§8)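 Enzyme assays per CYP isoform (1A2, 2C8, 2D6, 3A4), with turnover of an appropriate fluorescent substrate as read-out; IC₅₀ reported.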

Glucocorticoid receptor = Glucocorticoid receptor (Homo sapiens, UniProt P04150); assay: Displacement of [H]dexamethaxone from glucocorticoid receptor in HUH cells; format: cell-based
Glucocorticoid receptor, sequence (P04150 whole entry): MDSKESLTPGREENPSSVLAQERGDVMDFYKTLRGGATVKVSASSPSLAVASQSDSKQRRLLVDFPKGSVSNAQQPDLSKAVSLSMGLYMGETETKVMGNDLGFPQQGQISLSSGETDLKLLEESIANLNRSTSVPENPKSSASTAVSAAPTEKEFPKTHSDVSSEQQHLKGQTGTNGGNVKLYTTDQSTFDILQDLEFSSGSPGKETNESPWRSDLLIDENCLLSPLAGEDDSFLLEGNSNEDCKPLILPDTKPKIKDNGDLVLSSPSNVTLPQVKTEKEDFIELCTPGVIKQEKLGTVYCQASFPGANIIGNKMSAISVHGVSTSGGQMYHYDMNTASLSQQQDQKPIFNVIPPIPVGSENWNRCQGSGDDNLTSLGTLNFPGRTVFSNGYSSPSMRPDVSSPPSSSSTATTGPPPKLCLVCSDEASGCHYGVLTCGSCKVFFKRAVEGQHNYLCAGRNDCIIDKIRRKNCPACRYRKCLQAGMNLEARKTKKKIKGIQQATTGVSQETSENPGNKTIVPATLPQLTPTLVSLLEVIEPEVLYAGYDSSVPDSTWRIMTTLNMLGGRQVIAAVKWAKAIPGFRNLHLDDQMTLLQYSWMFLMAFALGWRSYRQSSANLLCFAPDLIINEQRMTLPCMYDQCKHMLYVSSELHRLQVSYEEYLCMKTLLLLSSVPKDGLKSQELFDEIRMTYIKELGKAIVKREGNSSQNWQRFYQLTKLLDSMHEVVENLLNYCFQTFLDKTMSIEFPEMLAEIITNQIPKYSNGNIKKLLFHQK

Cytochrome P450 3A4 = Cytochrome P450 3A4 (Homo sapiens, UniProt P08684); assay: Inhibition of CYP3A4; format: ADME; in short: as §8
Cytochrome P450 3A4, sequence (P08684 whole entry): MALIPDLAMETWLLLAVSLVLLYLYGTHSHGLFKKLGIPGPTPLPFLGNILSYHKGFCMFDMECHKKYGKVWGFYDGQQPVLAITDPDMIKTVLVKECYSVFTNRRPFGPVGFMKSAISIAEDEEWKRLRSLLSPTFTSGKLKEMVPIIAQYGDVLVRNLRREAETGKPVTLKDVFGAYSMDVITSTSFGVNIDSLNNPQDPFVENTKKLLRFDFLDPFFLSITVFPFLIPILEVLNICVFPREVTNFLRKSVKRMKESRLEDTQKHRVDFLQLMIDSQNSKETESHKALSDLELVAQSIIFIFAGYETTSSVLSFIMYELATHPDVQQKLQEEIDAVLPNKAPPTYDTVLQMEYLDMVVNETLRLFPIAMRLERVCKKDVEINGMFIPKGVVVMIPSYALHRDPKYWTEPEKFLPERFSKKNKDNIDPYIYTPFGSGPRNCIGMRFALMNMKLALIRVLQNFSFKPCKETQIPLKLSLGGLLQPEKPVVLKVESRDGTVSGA

Androgen receptor = Androgen receptor (Homo sapiens, UniProt P10275); assay: Displacement of [3H]dihydrotestosterone from human recombinant androgen receptor expressed in SF9 baculovirus cells
Androgen receptor, sequence (P10275 whole entry): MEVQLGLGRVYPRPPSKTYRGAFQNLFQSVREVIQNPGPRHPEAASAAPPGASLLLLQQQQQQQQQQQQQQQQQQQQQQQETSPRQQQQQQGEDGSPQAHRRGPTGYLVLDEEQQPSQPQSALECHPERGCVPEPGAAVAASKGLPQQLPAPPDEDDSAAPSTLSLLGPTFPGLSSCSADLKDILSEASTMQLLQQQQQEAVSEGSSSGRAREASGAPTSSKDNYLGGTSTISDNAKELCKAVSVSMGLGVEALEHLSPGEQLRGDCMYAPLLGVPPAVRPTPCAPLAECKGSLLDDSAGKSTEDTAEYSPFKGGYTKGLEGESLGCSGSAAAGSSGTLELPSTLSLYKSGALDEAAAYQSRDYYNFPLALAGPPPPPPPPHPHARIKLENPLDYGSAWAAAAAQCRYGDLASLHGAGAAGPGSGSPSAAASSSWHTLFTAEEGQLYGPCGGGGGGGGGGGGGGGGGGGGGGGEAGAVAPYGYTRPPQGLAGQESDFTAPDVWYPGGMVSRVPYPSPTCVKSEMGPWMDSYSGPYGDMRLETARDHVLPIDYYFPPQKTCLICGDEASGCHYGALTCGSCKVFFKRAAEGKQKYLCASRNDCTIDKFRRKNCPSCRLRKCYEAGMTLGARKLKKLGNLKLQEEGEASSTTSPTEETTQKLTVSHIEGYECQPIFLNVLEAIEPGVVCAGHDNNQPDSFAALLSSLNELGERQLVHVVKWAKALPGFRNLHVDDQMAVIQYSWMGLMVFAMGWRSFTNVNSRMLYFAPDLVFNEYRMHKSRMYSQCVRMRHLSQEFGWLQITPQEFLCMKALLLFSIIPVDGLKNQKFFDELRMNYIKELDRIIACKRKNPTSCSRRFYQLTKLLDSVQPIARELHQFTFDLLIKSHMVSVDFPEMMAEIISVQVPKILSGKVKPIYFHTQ

Cytochrome P450 2C8 = Cytochrome P450 2C8 (Homo sapiens, UniProt P10632); assay: Inhibition of CYP2C8; format: ADME; in short: as §8
Cytochrome P450 2C8, sequence (P10632 whole entry): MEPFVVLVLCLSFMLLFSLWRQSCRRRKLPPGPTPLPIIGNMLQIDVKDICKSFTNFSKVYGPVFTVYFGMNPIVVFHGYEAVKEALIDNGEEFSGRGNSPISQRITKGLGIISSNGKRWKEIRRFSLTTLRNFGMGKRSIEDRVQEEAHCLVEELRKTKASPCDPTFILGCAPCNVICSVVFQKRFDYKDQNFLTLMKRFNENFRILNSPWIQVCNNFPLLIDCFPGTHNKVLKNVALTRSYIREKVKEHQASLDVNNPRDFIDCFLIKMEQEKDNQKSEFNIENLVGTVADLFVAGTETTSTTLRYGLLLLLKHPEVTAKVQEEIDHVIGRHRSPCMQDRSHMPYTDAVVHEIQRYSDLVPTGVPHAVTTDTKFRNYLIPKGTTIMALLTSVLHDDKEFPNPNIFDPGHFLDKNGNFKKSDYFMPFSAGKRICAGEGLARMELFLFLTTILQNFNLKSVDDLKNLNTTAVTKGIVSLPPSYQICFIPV

[19] = Cmax in mouse at 10 mg/kg, po; format: ADME, organism-based; set-up: dose 10 mg/kg, route oral; conditions: in vivo
In short: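 Mice dosed orally in 0.5% methylcellulose vehicle; plasma Cmax reported.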

[20] = target: T3, Peroxisome proliferator-activated receptor alpha; assay: as §5; format: functional, cell-based, CV-1; in short: as §6
[21] = target: Peroxisome proliferator-activated receptor alpha (Mus musculus, UniProt P23204); assay: as §7; format: functional
[22] = target: T2, Peroxisome proliferator-activated receptor delta; assay: Agonist activity at human PPAR delta expressed in CV1 cells by GAL4 transactivation assay
Cytochrome P450 2C9 = Cytochrome P450 2C9 (Homo sapiens, UniProt P11712); assay: Inhibition of CYP2C9; format: ADME
Cytochrome P450 2C9, sequence (P11712 whole entry): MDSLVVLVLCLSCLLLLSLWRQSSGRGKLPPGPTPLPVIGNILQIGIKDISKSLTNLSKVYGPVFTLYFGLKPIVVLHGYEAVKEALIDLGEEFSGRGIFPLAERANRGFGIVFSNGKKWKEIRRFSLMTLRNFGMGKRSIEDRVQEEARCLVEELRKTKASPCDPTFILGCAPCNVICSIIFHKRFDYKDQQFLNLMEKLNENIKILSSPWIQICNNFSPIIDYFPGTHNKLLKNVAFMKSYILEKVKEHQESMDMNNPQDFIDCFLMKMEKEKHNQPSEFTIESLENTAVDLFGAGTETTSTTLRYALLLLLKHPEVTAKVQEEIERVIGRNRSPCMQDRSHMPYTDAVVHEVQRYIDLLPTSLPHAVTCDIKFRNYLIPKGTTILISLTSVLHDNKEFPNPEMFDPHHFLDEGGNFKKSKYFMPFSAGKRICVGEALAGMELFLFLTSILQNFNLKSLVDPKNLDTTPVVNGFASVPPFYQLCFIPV

Cytochrome P450 1A2 = Cytochrome P450 1A2 (Homo sapiens, UniProt P05177); assay: Inhibition of CYP1A2; format: ADME; in short: as §8
Progesterone receptor = Progesterone receptor (Homo sapiens, UniProt P06401); assay: Displacement of [3H]progesterone from progesterone receptor in T47D cells; format: cell-based
Progesterone receptor, sequence (P06401 whole entry): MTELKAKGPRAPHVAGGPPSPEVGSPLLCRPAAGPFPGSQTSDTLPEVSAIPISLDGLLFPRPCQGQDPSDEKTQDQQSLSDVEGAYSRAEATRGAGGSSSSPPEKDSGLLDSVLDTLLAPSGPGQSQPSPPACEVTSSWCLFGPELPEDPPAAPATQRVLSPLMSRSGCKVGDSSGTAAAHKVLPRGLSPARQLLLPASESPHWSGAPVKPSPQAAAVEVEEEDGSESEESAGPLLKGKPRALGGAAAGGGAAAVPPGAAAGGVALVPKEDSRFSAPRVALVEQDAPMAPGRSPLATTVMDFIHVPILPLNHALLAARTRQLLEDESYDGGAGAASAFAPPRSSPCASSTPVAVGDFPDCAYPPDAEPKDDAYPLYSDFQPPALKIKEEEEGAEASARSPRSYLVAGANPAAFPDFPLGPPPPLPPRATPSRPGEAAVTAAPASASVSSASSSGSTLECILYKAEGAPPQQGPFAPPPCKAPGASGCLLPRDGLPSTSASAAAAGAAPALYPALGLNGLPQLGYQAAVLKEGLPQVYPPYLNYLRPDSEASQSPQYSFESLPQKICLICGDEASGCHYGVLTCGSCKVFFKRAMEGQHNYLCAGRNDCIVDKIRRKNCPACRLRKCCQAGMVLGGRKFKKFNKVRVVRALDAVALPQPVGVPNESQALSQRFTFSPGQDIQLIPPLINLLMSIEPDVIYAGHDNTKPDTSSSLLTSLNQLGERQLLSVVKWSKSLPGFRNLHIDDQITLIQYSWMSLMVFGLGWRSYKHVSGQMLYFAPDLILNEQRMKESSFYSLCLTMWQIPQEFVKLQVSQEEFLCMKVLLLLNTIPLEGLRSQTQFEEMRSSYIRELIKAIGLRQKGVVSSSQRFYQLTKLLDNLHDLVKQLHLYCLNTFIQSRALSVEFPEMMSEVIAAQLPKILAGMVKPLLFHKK
In short: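 Cytosol from T47D cells incubated overnight at 4 °C with ³H-progesterone at 10 nM final, with or without compound. DMSO defined total binding and 1 µM unlabelled progesterone defined nonspecific binding. Bound and free ligand were separated on a spin plate, and the flow-through was counted by scintillation.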

[23] = target: Peroxisome proliferator-activated receptor delta (Mus musculus, UniProt P35396); assay: Agonist activity at mouse PPAR delta
Peroxisome proliferator-activated receptor delta (Mus musculus, UniProt P35396), sequence (P35396 whole entry): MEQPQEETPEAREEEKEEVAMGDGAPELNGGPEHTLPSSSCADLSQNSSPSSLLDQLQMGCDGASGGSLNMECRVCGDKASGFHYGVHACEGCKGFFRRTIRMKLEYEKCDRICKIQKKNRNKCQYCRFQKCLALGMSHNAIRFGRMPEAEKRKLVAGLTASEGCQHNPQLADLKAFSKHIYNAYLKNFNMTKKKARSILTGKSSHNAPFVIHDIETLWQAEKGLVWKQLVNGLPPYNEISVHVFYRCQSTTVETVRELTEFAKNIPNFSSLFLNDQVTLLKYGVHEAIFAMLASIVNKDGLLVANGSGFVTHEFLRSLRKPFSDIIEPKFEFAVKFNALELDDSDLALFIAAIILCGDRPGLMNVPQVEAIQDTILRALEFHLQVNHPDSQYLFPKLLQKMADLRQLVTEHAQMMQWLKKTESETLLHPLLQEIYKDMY

[24] = Aqueous solubility at pH 6.8; format: physicochemical

SMILES: CCCc1c(OCCCOc2ccc3c(c2)CC[C@H]3CC(=O)O)ccc2c(C(F)(F)F)noc12
solubility [1]: < 1 µM
EC50 [2]: 42 nM
EC50 [3]: 6 nM
EC50 [4]: 192 nM

EC50 (Estrogen receptor): > 10000 nM
Activity [13]: 88%
Activity [14]: 100%
Activity [16]: 25%
SMILES: CCCc1cc(C2=NC3OCCCC3S2)ccc1OCCCOc1ccc2c(c1)CC[C@H]2CC(=O)O (stereo partly drawn)
Activity (Rattus norvegicus [5]): Active
Activity (Mus musculus [6]): Active
Activity (Mus musculus [7]): Dose-dependent effect
Activity (Mus musculus [8]): Dose-dependent effect
Activity (Syrian golden hamster [9]): Active
Activity (Mus musculus [10]): Dose-dependent effect
Activity (Syrian golden hamster [11]): Active
Activity (Mus musculus [12]): Dose-dependent effect
Activity (Mus musculus [15]): Dose-dependent effect
Activity (Rattus norvegicus [17]): Active
Activity (Syrian golden hamster [18]): Active

SMILES: O=C(O)C[C@@H]1CCc2cc(OCCCOc3ccc(-c4nc5c(s4)CCCC5)cc3)ccc21
IC50 (Cytochrome P450 2D6): > 10000 nM
EC50 (Glucocorticoid receptor): > 10000 nM
EC50 (Estrogen receptor): > 10000 nM
EC50 [3]: 2.2 nM
IC50 (Cytochrome P450 3A4): > 10000 nM
EC50 [4]: 391 nM
EC50 (Androgen receptor): > 10000 nM
IC50 (Cytochrome P450 2C8): > 10000 nM
Cmax [19]: 20 µM
EC50 [20]: 152 nM
Activity [13]: 100%
Activity [16]: 28%
EC50 [21]: > 10000 nM
EC50 [22]: 40 nM
IC50 (Cytochrome P450 2C9): > 10000 nM
IC50 (Cytochrome P450 1A2): > 10000 nM
EC50 (Progesterone receptor): > 10000 nM
EC50 [23]: 84 nM
solubility [24]: 31 µM (≈ 14.4 µg/mL)
